# Only some compounds are listed: those with a hit (about 2.9% of all), similar ones and a draw of the others.
# TRPC6 inh = blocks the mouse TRPC6 cation channel; Q61143; HEK293-TRPC6, membrane potential dye, ACh-evoked depolarization; stronger effect = lower value; B-score at 10 µM; hit rate 1.1% among 310,000;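 active = B-score under library mean minus 3 SD, initial fluorescence not abnormally high, positive integrated signal ratio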;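 also: B-score derived from integrated fluorescence ratio over the kinetic read; more negative B-score means stronger inhibition of depolarization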
# TRPC4 block = blocks the mouse TRPC4 cation channel; hit rate 0.39% among 300,000; B-score at 10 µM; HEK293 TRPC4beta/mu-opioid, DAMGO-evoked Fluo4 calcium flux; stronger effect = lower value; Q9QUQ5; AID 2247;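 active = B-score over 3 SD under the library average, no early fluorescence shift, positive overall ratio signal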
# Target sequence (Q9QUQ5 whole entry, looked up): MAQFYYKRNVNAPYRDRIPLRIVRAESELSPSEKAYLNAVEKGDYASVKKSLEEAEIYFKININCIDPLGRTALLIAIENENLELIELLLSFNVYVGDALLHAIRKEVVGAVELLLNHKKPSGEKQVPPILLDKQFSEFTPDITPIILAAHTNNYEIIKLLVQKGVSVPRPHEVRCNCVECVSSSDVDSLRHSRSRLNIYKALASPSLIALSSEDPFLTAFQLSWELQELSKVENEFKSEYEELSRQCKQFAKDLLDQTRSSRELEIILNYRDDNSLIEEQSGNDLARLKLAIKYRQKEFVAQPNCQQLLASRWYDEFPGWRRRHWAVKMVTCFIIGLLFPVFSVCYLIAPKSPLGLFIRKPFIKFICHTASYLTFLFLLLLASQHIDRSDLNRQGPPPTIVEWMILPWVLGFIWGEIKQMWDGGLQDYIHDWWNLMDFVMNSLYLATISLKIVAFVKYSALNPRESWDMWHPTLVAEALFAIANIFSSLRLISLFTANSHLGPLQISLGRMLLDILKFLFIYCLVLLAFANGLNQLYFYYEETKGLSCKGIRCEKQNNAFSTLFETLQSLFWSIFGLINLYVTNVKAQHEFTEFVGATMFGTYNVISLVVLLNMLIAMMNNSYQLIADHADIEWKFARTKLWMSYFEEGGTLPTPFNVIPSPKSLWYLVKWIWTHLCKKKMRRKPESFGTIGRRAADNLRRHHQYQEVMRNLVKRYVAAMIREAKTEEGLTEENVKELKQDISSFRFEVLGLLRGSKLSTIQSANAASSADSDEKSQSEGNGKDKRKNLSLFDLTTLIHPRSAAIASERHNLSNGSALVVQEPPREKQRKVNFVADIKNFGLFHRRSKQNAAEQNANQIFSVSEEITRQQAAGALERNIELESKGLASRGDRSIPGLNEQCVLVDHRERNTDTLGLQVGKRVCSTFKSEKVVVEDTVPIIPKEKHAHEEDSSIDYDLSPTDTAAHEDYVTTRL
#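 System: stable TRPC4beta/mu-opioid receptor HEK293 cells; Dosing: single-point compound dosing; Measured by: Fluo4 Ca2+ flux fluorescence; Read-out basis: per-well B score of integrated baseline-normalized Fluo4 ratio.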
# TRPC4 agonist = activators of mouse TRPC4 channel | HEK293 TRPC4beta/mu-opioid, Fluo4 calcium fluorescence; stronger effect = higher value | hit rate 0.49% among 310,000 | B-score at 10 µM | Q9QUQ5;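 active = B-score above 5 SD of library B-scores, and initial fluorescence ratio not above library mean plus 5 SD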;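 also: positive B-score marks a calcium rise read as TRPC4 activation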
#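 Technique: kinetic Fluo4 calcium fluorescence; Test system: TRPC4beta and mu-opioid receptor HEK293 stable cells; Measure: B-scored integrated calcium fluorescence ratio; Benchmarks: low control buffer alone, high control maximal DAMGO; Schedule: 45 min room-temperature Fluo4 loading, 110 s read.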
# TRPC6 activator = mouse TRPC6 channel activation | Q61143 | HEK293-TRPC6 membrane potential dye fluorescence; stronger effect = higher value | B-score at 10 µM | hit rate 0.13% among 310,000 | AID 2550;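 active = B-score of the integrated fluorescence ratio above library mean plus 3 SD, and starting fluorescence ratio within library mean plus 5 SD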;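 also: higher score means more depolarization so channel activation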
# Kir21 inh = blocks the mouse Kir2.1 inward-rectifier potassium channel | hit rate 0.85% among 310,000 | B-score at 10 µM | HEK293-Kir2.1, FluxOR thallium flux fluorescence; stronger effect = lower value;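 active = fluorescence ratio B-score at or below minus 3 SD of library scores, with starting-brightness B-score within 2 SD, cut at about -4.2 in these data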;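 also: channel flux triggered by added potassium and thallium sulfate stimulus; B-score of peak minus minimum fluorescence over baseline after thallium stimulus; more negative B-score means stronger Kir2.1 block with less thallium influx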
# TRPC4 PAM = allosterically enhances the mouse TRPC4 cation channel; hit rate 0.42% among 310,000; AID 2227; B-score at 10 µM; HEK293 TRPC4beta/mu-opioid, DAMGO EC20, Fluo-4 Ca2+ flux; stronger effect = higher value; Q9QUQ5;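 active = B-score of calcium response area above 5 SD of library B-scores, with initial fluorescence ratio within 5 SD of library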;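 also: B-score of integrated fluorescence ratio over time as area under calcium response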
# TRPC4 spec 2 = mouse TRPC4 off-target activity of TRPC6 inhibitors, second screen; shares compounds with TRPC6 inh; HEK293 TRPC4/MOR, membrane potential dye fluorescence; channel activated by saturating DAMGO dose; hit rate 42% among 920; inhibition, % at 10 µM; AID 2776;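 active = compounds whose fluorescence signal differed from control wells by over 3 SD, either direction, in both duplicate plates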
# TRPC4 spec = selectivity of TRPC6 inhibitors: effect on mouse TRPC4; shares compounds with TRPC6 inh; HEK293 TRPC4/mu-opioid, membrane potential fluorescence; activity change, negative = inhibition, % at 10 µM; hit rate 61% among 920; AID 2777;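 active = rise or fall in signal beyond 3 SD of buffer-only wells in both replicate plates, either sign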;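 also: integrated kinetic ratio of fluorescence range over baseline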
# HEK293 MPD ctr 2-1 = second check of TRPC6 inhibitor effects in parental HEK293 cells | hit rate 31% among 920 | parental HEK293 membrane potential dye fluorescence; maximal acetylcholine challenge after compound addition | signal change vs control, % at 10 µM | shares compounds with TRPC6 inh;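 active = membrane potential signal moving either way by over 3 SD of the maximum-effect control, in both duplicate plates, meaning non-specific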
# HEK293 MPD ctr-1 = checks TRPC6 inhibitor effects in parental HEK293 cells. membrane potential signal change, % at 10 µM. hit rate 60% among 920. parental HEK293 membrane potential dye fluorescence. shares compounds with TRPC6 inh;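 active = membrane potential signal shifting up or down by more than 3 SD of buffer-only wells, on both duplicate plates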
# HEK293 MPD ctr-2 = parental HEK293 nonspecific activity of TRPC6 modulators; shares compounds with TRPC6 inh; membrane potential dye fluorescence; membrane potential signal change, % at 10 µM; hit rate 51% among 2,400;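 active = membrane potential signal moves up or down beyond 5 SD from buffer-only wells, on both duplicate plates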
# HEK293 MPD ctr 2-2 = second check of TRPC6 modulator effects in parental HEK293 cells. AID 488926. inhibition, % at 10 µM. membrane potential dye fluorescence; after compound, maximal acetylcholine stimulation. shares compounds with TRPC6 inh. hit rate 14% among 2,400;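 active = membrane potential signal drops by more than 5 SD from the mean control signal, in both duplicate plates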;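 also: plate controls were acetylcholine ECmax control wells for no effect and buffer only wells for full effect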
# TRPC4 ctr mod = mouse TRPC4 off-target activity of TRPC6 modulators; shares compounds with TRPC6 inh; HEK293 TRPC4/mu-opioid, membrane potential fluorescence; percent change from control (negative = decrease, positive = increase), % at 10 µM; hit rate 69% among 2,400; AID 488927;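 active = membrane potential signal moved up or down beyond 5 SD of buffer control wells, in both duplicate plates, actives on both sides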;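 also: plate controls were assay buffer wells for no effect and DAMGO maximal-effect wells for full effect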
# TRPC4 ctr inh 2 = second check of whether TRPC6 modulators also affect mouse TRPC4; shares compounds with TRPC6 inh; HEK293 TRPC4/mu-opioid, membrane potential dye fluorescence; stimulated with maximal-effect DAMGO; inhibition, % at 10 µM; hit rate 55% among 2,400;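 active = drop in membrane potential signal beyond 5 SD of the control wells in both duplicate plates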;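 also: TRPC4 counter screen for TRPC6 hits run under conditions tuned for TRPC6 not TRPC4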
# TRPC6 block conf = mouse TRPC6 inhibitor confirmation; shares compounds with TRPC6 inh; HEK293-TRPC6, membrane potential dye, ACh-evoked depolarization; inhibition, % at 10 µM; hit rate 43% among 3,300;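 active = fluorescence ratio falls more than 5 SD below the full-stimulation control mean, in both duplicate runs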;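 also: integrated fluorescence ratio of peak minus minimum over baseline after agonist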
# TRPC6 act conf = confirmation of mouse TRPC6 activators | shares compounds with TRPC6 inh | HEK293-TRPC6 membrane potential dye fluorescence, FDSS | activation, % at 10 µM | hit rate 11% among 2,800 | AID 488961;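 active = ratio signal rise beyond 5 SD above unstimulated control wells' mean, seen in both duplicate runs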;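 also: plate controls were buffer EC0 wells for no effect and acetylcholine ECmax response for full effect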
# An asterisk follows results filed as active; i = inactive; · = not tested or not shown.
SMILES,TRPC6 inh,TRPC4 block,TRPC4 agonist,TRPC6 activator,Kir21 inh,TRPC4 PAM,HEK293 MPD ctr-2,HEK293 MPD ctr 2-2,TRPC4 ctr mod,TRPC4 ctr inh 2,TRPC6 block conf,TRPC6 act conf,others
CN1CCN(c2nc(-c3ccc(Cl)c(Cl)c3)nc3ccccc23)CC1,i,i,i,i,1.37,i,·,·,·,·,·,·,
C=CCc1ccccc1OCC(O)CN1CCN(c2ccc(OC)cc2)CC1 (centres undefined),-5.33*,i,i,i,-3.5,i,i,i,i,54.5%*,60.5%*,i,
CC(C)n1cnc2c(N(C)c3ccccc3)nc(N(CCN(C)C)Cc3ccccc3)nc21,-5.79*,i,110*,i,-6.78*,i,87.0%*,i,40.0%*,96.5%*,48.5%*,i,
O=S(=O)(c1ccc(Cl)cc1)N1CCN(C2CCN(Cc3ccccc3)CC2)CC1,i,i,i,i,-3.41,i,·,·,·,·,·,·,
Cc1cc(C)c(S(=O)(=O)N2CCN(C(=O)c3cccs3)CC2)c(C)c1,i,i,i,i,-0.82,i,·,·,·,·,·,·,
Cc1ccc(C)c(OC(=O)c2cccnc2Cl)c1C,-6.17*,i,i,i,-0.01,i,i,i,i,i,i,i,
COc1ccc2nc(C)cc(Nc3ccc(C)cc3)c2c1,-6.62*,-7*,i,i,-3.4,i,·,·,·,·,68.4%*,i,TRPC4 spec 2=42.5%*;TRPC4 spec=-25.9%*;HEK293 MPD ctr 2-1=i;HEK293 MPD ctr-1=-272.5%*
COc1ccc(C)c2sc(N(CCN(C)C)C(=O)c3cccc(N4C(=O)CCC4=O)c3)nc12,-6.37*,i,68*,i,1.71,i,i,i,-17.5%*,43.5%*,i,i,
COc1ccc(C2=Nn3c([n+](C)c4ccccc43)SC2)cc1,-7.09*,i,i,i,2.16,i,·,·,·,·,108.8%*,i,TRPC4 spec 2=65.5%*;TRPC4 spec=-20.1%*;HEK293 MPD ctr 2-1=-35.5%*;HEK293 MPD ctr-1=-338.0%*
Oc1ccccc1-c1nc(NCCN2CCOCC2)c2ccccc2n1,-8.34*,i,i,i,-0.26,i,·,·,·,·,67.7%*,i,TRPC4 spec 2=57.5%*;TRPC4 spec=-19.4%*;HEK293 MPD ctr 2-1=i;HEK293 MPD ctr-1=-327.5%*
O=C(O)CC(NC(=O)CCc1ccccc1)c1ccc(Cl)cc1 (centres undefined),i,i,i,i,-0.01,i,·,·,·,·,·,·,
CCCNC(=S)N1CCN(C(c2ccccc2)c2ccccc2)CC1,i,i,i,i,-0.08,i,·,·,·,·,·,·,
Cc1cc(N2CCOCC2)nc2cc(O)ccc12,i,i,i,i,-1.12,i,·,·,·,·,·,·,

# Screens as filed in PubChem.
